How the values were obtained:
[1] = system: HT-29; experiment: Cytotoxicity against human HT-29 cells assessed as growth inhibition after 72 hrs by XTT assay; type: functional, cell-based; settings: HT-29, 72 h
Method in brief: (§1)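 Cells seeded at 1.5 x 10^3 per well (A549, HeLa, HT-29) or 3 x 10^3 (HL-60) in medium with 10% heat-inactivated FBS. Compound tested from 10-5 to 10-13 M for 72 h at 37 °C, then XTT readout. […] Triplicate wells, three experiments; mean ± S.D.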

[2] = system: A549; experiment: Cytotoxicity against human A549 cells assessed as growth inhibition after 72 hrs by XTT assay; type: functional, cell-based; settings: A549, 72 h; method in brief: as §1
[3] = system: HeLa; experiment: Cytotoxicity against human HeLa cells assessed as growth inhibition after 72 hrs by XTT assay
[4] = species: Bos taurus; experiment: Inhibition of bovine brain tubulin polymerization at 20 uM after 30 mins by spectrophotometry
Method in brief: (§2)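 Bovine brain tubulin at 1.5 mg/mL, pH 6.7, in 0.1 M MES, 1 mM EGTA, 1 mM MgCl2, 1 mM β-ME, 1.5 mM GTP with ligand. Incubated 20 °C for 30 min, then on ice 10 min. Assembly read as the A450 rise on a shift from 4 to 38 °C; inhibition is plateau minus baseline against ligand-free control. IC50 from monoexponential fits.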

[5] = system: HL-60; experiment: Cytotoxicity against human HL60 cells assessed as growth inhibition after 72 hrs by XTT assay; type: functional, cell-based; settings: HL-60, 72 h; method in brief: as §1
[6] = Inhibition of bovine brain tubulin polymerization after 30 mins by spectrophotometry; parameters: species or system Bos taurus; method in brief: as §2

SMILES	inhibition [4] [%]	IC50 [6] [nM]	IC50 [1] [nM]	IC50 [2] [nM]	IC50 [3] [nM]	IC50 [5] [nM]
COc1cc(C(=O)c2nc3ccc(Br)cc3n2C)cc(OC)c1OC	37	–	2700	10000	2300	2400
COc1cc(C(C)c2ccc3c(c2)c(C)cn3C)cc(OC)c1OC (configuration not stated)	90	–	310	320	310	280
COc1ccc(C(=O)c2ccc3c(ccn3C)c2)c(OC)c1OC	100	400	240	380	–	240
COc1cc(C(=CC=O)c2ccc3c(c2)c(C=O)cn3C)cc(OC)c1OC	88	7000	220	340	31	33
C=C(c1ccc2c(c1)c(CO)cn2C)c1ccc(OC)c(OC)c1OC	32	–	460	440	300	220
COc1cc(C(C)c2ccc3[nH]ccc3c2)cc(OC)c1OC (configuration not stated)	5	–	3300	4900	2300	3400
C=C(c1cc(OC)c(OC)c(OC)c1)c1ccc2[nH]ccc2c1	36	–	5100	9000	2100	3600
C=C(c1cc(OC)c(OC)c(OC)c1)c1ccc2c(c1)c(C=NN)cn2C	12	–	300	3200	38	180
COc1cc(C(=O)c2ccc3c(c2)c(C(=O)O)cn3C)cc(OC)c1OC	2	–	> 10000	> 10000	7000	> 10000

Now from value to compound, other results behind:

inhibition [4] [%]	IC50 [6] [nM]	SMILES	IC50 [1] [nM]	IC50 [2] [nM]	IC50 [3] [nM]	IC50 [5] [nM]
0	–	COc1cc(C(C)c2ccc3[nH]cc(C=O)c3c2)cc(OC)c1OC (configuration not stated)	5800	9100	5800	5400
32	–	C=C(c1cc(OC)c(OC)c(OC)c1)c1ccc2c(c1)c(CO)cn2C	2000	3200	310	250
0	–	COc1cc(C(=O)c2ccc3ocnc3c2)cc(OC)c1OC	2800	10000	340	470
98	7900	COc1cc(C(=O)c2ccc3c(ccn3C)c2)cc(OC)c1OC	27	190	25	27
0	–	COc1ccc(C(C)c2ccc3c(c2)c(C=NN)cn3C)c(OC)c1OC (configuration not stated)	3200	> 10000	430	1800
22	–	COc1cc(C(O)c2nc3ccc(Br)cc3n2C)cc(OC)c1OC (configuration not stated)	> 10000	> 10000	> 10000	> 10000
37	–	COc1cc(C(=O)c2nc3cc(Br)ccc3n2C)cc(OC)c1OC	340	400	190	29
96	–	COc1cc(/C(=C\C=O)c2ccc3c(c2)c(C=O)cn3C)cc(OC)c1OC	170	320	30	29
40	–	COc1ccc(C(=O)c2ccc3c(c2)c(C#N)cn3C)c(OC)c1OC	310	2000	270	290
87	–	COc1ccc(C(C)c2ccc3c(ccn3C)c2)c(OC)c1OC (configuration not stated)	330	470	310	370
2	–	COc1cc(C(O)c2nc3cc(Br)ccc3n2C)cc(OC)c1OC (configuration not stated)	> 10000	> 10000	> 10000	> 10000
73	–	COc1ccc(C(=O)c2ccc3c(c2)c(C=O)cn3C)c(OC)c1OC	5300	> 10000	780	780

Source: ChEMBL document CHEMBL2321691 (J Med Chem, 2013)
